Results reported in ChEMBL document CHEMBL1157638, “Fluorescent epigenetic small molecule induces expression of the tumor suppressor ras-association domain family 1A and inhibits human prostate xenograft” (J Med Chem, 2010).
Calls of active or inactive are those of the source. The rule behind the calls is not given here.

Experiments:
[1] = tested on: SF-268; assay: Growth inhibition of human SF268 cells assessed as cell growth at 100 nM relative to untreated control; format: functional; settings: read-out: Activity
[2] = tested on: ACHN; assay: Growth inhibition of human ACHN cells assessed as cell growth at 1 nM relative to untreated control; format: functional; settings: read-out: Activity
[3] = tested on: NCI-H460; assay: Growth inhibition of human NCI-H460 cells; format: functional
[4] = tested on: BT-549; assay: Growth inhibition of human BT549 cells assessed as cell growth at 100 nM relative to untreated control; format: functional; settings: read-out: Activity
[5] = tested on: SNB-19; assay: Growth inhibition of human SNB19 cells; format: functional
[6] = tested on: NCI-H522; assay: Growth inhibition of human NCI-H522 cells assessed as cell growth at 10 nM relative to untreated control; format: functional; settings: read-out: Activity
[7] = tested on: SK-MEL-5; assay: Growth inhibition of human SK-MEL-5 cells assessed as cell growth at 10 uM relative to untreated control; format: functional; settings: read-out: Activity
[8] = tested on: PC-3; assay: Growth inhibition of human PC3 cells assessed as cell growth at 1 uM relative to untreated control; format: functional; settings: read-out: Activity
[9] = tested on: ACHN; assay: Growth inhibition of human ACHN cells; format: functional
[10] = tested on: K562; assay: Growth inhibition of human K562 cells assessed as cell growth at 10 uM relative to untreated control; format: functional; settings: read-out: Activity
[11] = tested on: SR; assay: Growth inhibition of human SR cells assessed as cell growth at 100 nM relative to untreated control; format: functional; settings: read-out: Activity
[12] = tested on: CAKI-1; assay: Growth inhibition of human Caki1 cells assessed as cell growth at 1 nM relative to untreated control; format: functional; settings: read-out: Activity
In short: (§1)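 Run externally at the National Cancer Institute as a 59-cell-line panel screen, with concentrations up to 100 μM. Growth was scored relative to control, where negative growth or total cell kill was possible. Data are in the Supporting Information.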

[13] = tested on: CCRF-CEM; assay: Growth inhibition of human CCRF-CEM cells; format: functional
[14] = tested on: HCT-15; assay: Growth inhibition of human HCT15 cells assessed as cell growth at 10 nM relative to untreated control; format: functional; settings: read-out: Activity; in short: as §1
[15] = tested on: SK-MEL-28; assay: Growth inhibition of human SK-MEL-28 cells assessed as cell growth at 10 nM relative to untreated control; format: functional; settings: read-out: Activity
[16] = tested on: TK-10; assay: Growth inhibition of human TK10 cells assessed as cell growth at 10 nM relative to untreated control; format: functional; settings: read-out: Activity
[17] = tested on: OVCAR-3; assay: Growth inhibition of human OVCAR-3 cells; format: functional; settings: read-out: LC50 (the source's name)
[18] = tested on: UACC-257; assay: Growth inhibition of human UACC257 cells assessed as cell growth at 10 nM relative to untreated control; format: functional; settings: read-out: Activity
[19] = tested on: HL-60(TB); assay: Growth inhibition of human HL-60(TB) cells assessed as cell growth at 1 uM relative to untreated control; format: functional; settings: read-out: Activity
[20] = tested on: SF-268; assay: Growth inhibition of human SF268 cells assessed as cell growth at 1 nM relative to untreated control; format: functional; settings: read-out: Activity
[21] = tested on: MOLT-4; assay: Growth inhibition of human MOLT4 cells assessed as cell growth at 100 nM relative to untreated control; format: functional; settings: read-out: Activity
[22] = tested on: A549; assay: Growth inhibition of human A549 cells assessed as cell growth at 1 nM relative to untreated control; format: functional; settings: read-out: Activity
[23] = tested on: A549; assay: Growth inhibition of human A549 cells assessed as cell growth at 10 nM relative to untreated control; format: functional; settings: read-out: Activity
[24] = tested on: SW-620; assay: Growth inhibition of human SW620 cells assessed as cell growth at 100 nM relative to untreated control; format: functional; settings: read-out: Activity
[25] = tested on: HCC 2998; assay: Growth inhibition of human HCC2998 cells assessed as cell growth at 100 nM relative to untreated control; format: functional; settings: read-out: Activity; in short: as §1
[26] = tested on: SF-268; assay: Growth inhibition of human SF268 cells assessed as cell growth at 10 nM relative to untreated control; format: functional; settings: read-out: Activity
[27] = tested on: NCI-H522; assay: Growth inhibition of human NCI-H522 cells; format: functional
[28] = tested on: KM12; assay: Growth inhibition of human KM12 cells assessed as cell growth at 100 nM relative to untreated control; format: functional; settings: read-out: Activity
[29] = tested on: RXF 393; assay: Growth inhibition of human RXF393 cells assessed as cell growth at 1 uM relative to untreated control; format: functional; settings: read-out: Activity
[30] = tested on: HCC 2998; assay: Growth inhibition of human HCC2998 cells assessed as cell growth at 10 nM relative to untreated control; format: functional; settings: read-out: Activity; in short: as §1
[31] = tested on: MOLT-4; assay: Growth inhibition of human MOLT4 cells; format: functional
[32] = biological target: DNA (cytosine-5)-methyltransferase 3B (Homo sapiens) (UniProt Q9UBC3); assay: Binding affinity to DNMT3b in human PC3 cells cytoplasm at 5 uM after 6 hrs by antibody staining; format: cell-based; settings: PC-3
In short: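 PC-3 cells were plated overnight on fibronectin/[…]-coated slides and treated with 5 μM compound or DMSO for 1-6 h. Cells were PBS-washed, fixed in 4% formaldehyde, and stained with propidium iodide (nuclei) and anti-DNMT3a or anti-DNMT3b antibody. The compound was excited at 725 nm by multiphoton laser and imaged through a 500-550 nm filter by confocal microscopy.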

[33] = tested on: SF-268; assay: Growth inhibition of human SF268 cells assessed as cell growth at 10 uM relative to untreated control; format: functional; settings: read-out: Activity
[34] = tested on: NCI-H322M; assay: Growth inhibition of human NCI-H322M cells assessed as cell growth at 10 uM relative to untreated control; format: functional; settings: read-out: Activity
[35] = tested on: HOP-62; assay: Growth inhibition of human HOP62 cells; format: functional; in short: as §1
[36] = tested on: CCRF-CEM; assay: Growth inhibition of human CCRF-CEM cells assessed as cell growth at 1 nM relative to untreated control; format: functional; settings: read-out: Activity
[37] = tested on: NCI-H226; assay: Growth inhibition of human NCI-H226 cells assessed as cell growth at 10 uM relative to untreated control; format: functional; settings: read-out: Activity
[38] = tested on: HOP-62; assay: Growth inhibition of human HOP62 cells assessed as cell growth at 100 nM relative to untreated control; format: functional; settings: read-out: Activity; in short: as §1
[39] = tested on: M14; assay: Growth inhibition of human M14 cells assessed as cell growth at 1 nM relative to untreated control; format: functional; settings: read-out: Activity
[40] = tested on: BT-549; assay: Growth inhibition of human BT549 cells assessed as cell growth at 1 nM relative to untreated control; format: functional; settings: read-out: Activity
[41] = tested on: NCI-H460; assay: Growth inhibition of human NCI-H460 cells assessed as cell growth at 1 nM relative to untreated control; format: functional; settings: read-out: Activity
[42] = tested on: HL-60(TB); assay: Growth inhibition of human HL-60(TB) cells assessed as cell growth at 10 uM relative to untreated control; format: functional; settings: read-out: Activity
[43] = tested on: SNB-75; assay: Growth inhibition of human SNB75 cells assessed as cell growth at 1 nM relative to untreated control; format: functional; settings: read-out: Activity
[44] = Growth inhibition of human Hs 578T cells assessed as cell growth at 1 nM relative to untreated control; format: functional; settings: read-out: Activity
[45] = tested on: NCI-H23; assay: Growth inhibition of human NCI-H23 cells assessed as cell growth at 10 uM relative to untreated control; format: functional; settings: read-out: Activity
[46] = tested on: 786-0; assay: Growth inhibition of human 786-0 cells assessed as cell growth at 1 nM relative to untreated control; format: functional; settings: read-out: Activity
[47] = read-out: LC50 (the source's name)

## COc1ccc2c(c1)[nH]c1c(C)c(OS(=O)(=O)c3cccc4c(N(C)C)cccc34)ccc12
[1]
  growth at 0.1 µM: 96%
[2]
  growth at 0.001 µM: 100%
[3]
  GI50: 3.46 µM
  TGI: 55.5 µM
[3]; [47]
  CC50: > 100 µM
[4]
  growth at 0.1 µM: 93%
[5]
  GI50: 7.88 µM
  TGI: > 100 µM
[5]; [47]
  CC50: > 100 µM
[6]
  growth at 0.01 µM: 101%
[7]
  growth at 10 µM: -28%
[8]
  growth at 1 µM: 18%
[9]
  GI50: 7.38 µM
  TGI: > 100 µM
[9]; [47]
  CC50: > 100 µM
[10]
  growth at 10 µM: 5%
[11]
  growth at 0.1 µM: 95%
[12]
  growth at 0.001 µM: 98%
[13]
  GI50: 2.88 µM
  TGI: > 100 µM
[13]; [47]
  CC50: > 100 µM
[14]
  growth at 0.01 µM: 92%
[15]
  growth at 0.01 µM: 87%
[16]
  growth at 0.01 µM: 94%
[17]
  CC50: > 100 µM
[18]
  growth at 0.01 µM: 109%
[19]
  growth at 1 µM: -9%
[20]
  growth at 0.001 µM: 102%
[21]
  growth at 0.1 µM: 99%
[22]
  growth at 0.001 µM: 101%
[23]
  growth at 0.01 µM: 97%
[24]
  growth at 0.1 µM: 95%
[25]
  growth at 0.1 µM: 78%
[26]
  growth at 0.01 µM: 111%
[27]
  GI50: 9.97 µM
  TGI: > 100 µM
[27]; [47]
  CC50: > 100 µM
[28]
  growth at 0.1 µM: 97%
[29]
  growth at 1 µM: -29%
[30]
  growth at 0.01 µM: 101%
[31]
  GI50: 4.19 µM
  TGI: > 100 µM
[31]; [47]
  CC50: > 100 µM
[32]
  Activity: Active
[33]
  growth at 10 µM: 27%
[34]
  growth at 10 µM: 34%
[35]
  GI50: 17.3 µM
  TGI: > 100 µM
[35]; [47]
  CC50: > 100 µM
[36]
  growth at 0.001 µM: 99%
[37]
  growth at 10 µM: 39%
[38]
  growth at 0.1 µM: 106%
[39]
  growth at 0.001 µM: 102%
[40]
  growth at 0.001 µM: 100%
[41]
  growth at 0.001 µM: 102%
[42]
  growth at 10 µM: -18%
[43]
  growth at 0.001 µM: 107%
[44]
  growth at 0.001 µM: 105%
[45]
  growth at 10 µM: 8%
[46]
  growth at 0.001 µM: 101%
